IMP-1 inh: inhibitors of Pseudomonas aeruginosa IMP-1 metallo-beta-lactamase; purified IMP-1, nitrocefin hydrolysis, epi-absorbance fluorescence; inhibition, % at 5.6 µM; 0.45% of 290,000 active; AID 1556;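 active means inhibition above the mean plus 3 SD of all compounds in the same screening run, cut at about 4.5% in these data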
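Material – recombinant IMP-1 enzyme, purified · Amount – IMP-1 0.2 nM before substrate addition · Medium – HEPES buffer pH 7.1 with ZnSO4 and Brij 35 · Timing – 25 °C, 15 min preincubation, 25 min reaction · Measured by – plate fluorescence quenching by hydrolysis product, ex 480/em 530 nm · Read-out – percent enzyme inhibition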
Jurkat NFkB inh: inhibitors of the PMA/ionomycin-induced NF-kB reporter in Jurkat cells | PMA/ionomycin-induced NF-kB luciferase reporter, luminescence | inhibition, % at 4 µM | 0.53% of 330,000 active | AID 435003; in the data active means inhibition above about 50%
Mdm2-MdmX inh: human Mdm2/MdmX binding inhibition; O15151+Q00987; 3% of 330,000 active; SaOS-2 split-luciferase Mdm2/MdmX complementation, luminescence; AID 485346; inhibition, % at 8 µM;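 active means inhibition of at least 50% at 8 µM in the primary screen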
VIM-2 inhibitor: blocks Pseudomonas aeruginosa VIM-2 metallo-beta-lactamase; purified VIM-2, nitrocefin hydrolysis, epi-absorbance fluorescence; 0.89% of 290,000 active; inhibition, % at 5.6 µM;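 active means inhibition above the mean of all tested compounds plus 3 SD, cutoff set per screening run, cut at about 7.5% in these data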;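 further: red hydrolysis product quenches plate fluorescence so inhibitors raise well fluorescence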
697 NFkB inh: inhibitors of the PMA/ionomycin-induced NF-kB reporter in 697 B cells; AID 435022; 697 B-cell NF-kB luciferase reporter, 16 h; 0.33% of 330,000 active; inhibition, % at 4 µM; in the data active means inhibition above about 35%
aSyn 5UTR inh: MLPCN primary screen, SNCA 5' untranslated region; alpha-synuclein 5'UTR reporter, inhibitor activity; inhibition, % (tested at 7.5 µM); 0.82% of 300,000 active; AID 1813; in the data active means inhibition above about 60%;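 further: H4 neuroglioblastoma cells stably carrying SNCA 5'UTR luciferase fusion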
Mdm2-MdmX conf: human Mdm2/MdmX binding inhibition, confirmed | shares compounds with Mdm2-MdmX inh | luminescent assay | inhibition, % at 8 µM | 55% of 10,000 active | AID 489028; in the data active means inhibition above about 40%
Full FLuc ctr: full-length luciferase inhibition in Mdm2/MdmX counter-screen; 77% of 6,200 active; shares compounds with Mdm2-MdmX inh; inhibition, % at 8 µM; SaOS-2 full-length luciferase counterscreen, luminescence;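 active means mean inhibition at 8 µM reaching about 37%, which flags the compound as non-specific, limit read from the data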;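 further: p53-null SaOS-2 cells with luciferase driven by a doxycycline-inducible promoter; compound on cells about two nights before reading with doxycycline added after day one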
Each line names hits and unclear results; the compound was inactive in the other large screens (follow-up assays come after a bar, where shown). Only some compounds are listed: those with a hit (about 4.7% of all), similar ones and a draw of the others.

Cc1cc(-n2c(SCC(=O)Nc3ccc(F)c(F)c3)nc3n[nH]c(C)c3c2=N)ccc1Cl	Mdm2-MdmX inh 94 | Mdm2-MdmX conf 71 | Full FLuc ctr 42
COCCn1c(C)cc(C(=O)COC(=O)c2cc3c(s2)CCC3)c1C	none
COc1ccc(NC(=S)NC(NC(=O)c2cccc(Cl)c2)C(Cl)(Cl)Cl)c([N+](=O)[O-])c1 (configuration not stated)	Mdm2-MdmX inh 87 | Mdm2-MdmX conf 72 | Full FLuc ctr 57
COc1ccc(C(=O)NCCNC(=O)c2ccccn2)cc1	none
Cc1cc(NC(=O)CSc2nc(-c3ccco3)cc(C(F)(F)F)n2)n(-c2ccccc2)n1	Mdm2-MdmX inh 54 | Mdm2-MdmX conf 56 | Full FLuc ctr 54
CCOC(=O)Nc1ccc2c(c1)N(C(=O)CCN(CC)CC)c1ccccc1S2=O (configuration not stated)	Mdm2-MdmX inh 67 | Mdm2-MdmX conf 53 | Full FLuc ctr inactive
N#C/C(=N/Nc1ccc(OC(F)(F)F)cc1)C(N)=S	Mdm2-MdmX inh 78 | Mdm2-MdmX conf 88 | Full FLuc ctr inactive
CCC/C=N/NC(=O)c1[nH]c2c([N+](=O)[O-])cccc2c1C	none
COc1ccc(NC(=O)c2c(Nc3ccccc3)sc(C(=O)c3ccc(F)cc3)c2N)cc1	Mdm2-MdmX inh 62 | Mdm2-MdmX conf inactive
Cc1ccc2[nH]c(=O)c(CN(Cc3cccs3)Cc3nnnn3Cc3ccccc3)cc2c1	none | Mdm2-MdmX conf inactive
COc1ccccc1CN1CCNC(=O)C1CC(=O)NCCOc1cccnc1 (configuration not stated)	none
C/C(=N\NC1=NCCN1)c1ccccc1	none
CCCCCCCC[n+]1cccc(C(=O)N(CC)CC)c1	none
CN(C)S(=O)(=O)c1ccc(C(=O)Nc2nnc(-c3ccc4c(c3)CCCC4)o2)cc1	Mdm2-MdmX inh 60, aSyn 5UTR inh 69 | Mdm2-MdmX conf inactive
Cc1nc(SCC(=O)Nc2ccc(F)cc2)c(C#N)c(C)c1CC(=O)c1ccc(Br)cc1	Mdm2-MdmX inh 96.7 | Mdm2-MdmX conf 76.1 | Full FLuc ctr 80.4
COc1ccc(-c2ccc([C@H]3[C@@H]4C=CCC[C@@]4(C)C(=O)N3Cc3ccccc3)c(F)c2)cc1OC	Mdm2-MdmX inh 63 (no result: IMP-1 inh, VIM-2 inhibitor) | Mdm2-MdmX conf inactive
COCCn1c(C)cc(C(=O)COC(=O)c2cccc(O)c2)c1C	Mdm2-MdmX inh 74, aSyn 5UTR inh 67 | Mdm2-MdmX conf 85 | Full FLuc ctr 71
COc1cccc2c1OC1(C)CC2NC(=O)N1c1cccc(C(=O)N2CCN(c3ccccc3)CC2)c1 (configuration not stated)	none
COc1ccc2[nH]c(C(=O)N/N=C/c3ccc(OC)c(O)c3)cc2c1	Mdm2-MdmX inh 56 | Mdm2-MdmX conf 53 | Full FLuc ctr 67
CCc1ccc(NSc2ccccc2[N+](=O)[O-])cc1	Mdm2-MdmX inh 50 | Mdm2-MdmX conf 42 | Full FLuc ctr 65
C=CCn1c(=O)c2ccccc2n2c(Sc3nnnn3-c3ccccc3)nnc12	Mdm2-MdmX inh 53.0 | Mdm2-MdmX conf inactive
O=C1C2C3C=CC(C3)C2C(=O)N1c1cccc(-c2nc3ccccc3o2)c1 (configuration not stated)	none
CCn1nc(NC(=O)Cc2ccc(OC)cc2)c2cc3cc(C)ccc3nc21	Mdm2-MdmX inh 62 | Mdm2-MdmX conf inactive
COc1cccc(N2CCN(c3nc(-c4ccccc4C)cc(=O)[nH]3)CC2)c1	Mdm2-MdmX inh 95.5 | Mdm2-MdmX conf 75.8 | Full FLuc ctr 81.2
CCOC(=O)c1c(C)n(-c2ccc(C)cc2)c2ccc(OCC(O)CNCCCO)cc12 (configuration not stated)	Mdm2-MdmX inh 89.2 (no result: aSyn 5UTR inh) | Mdm2-MdmX conf inactive
CCNc1ccc2noc3c2c1C(=O)c1ccccc1-3	none
COc1ccc(-c2cc(=O)n(-c3ccc([N+](=O)[O-])cc3)[nH]2)cc1	Mdm2-MdmX inh 55 | Mdm2-MdmX conf inactive
O=c1[nH][nH]c2ccccc2c1=O	none
NC(=O)CC(NC(=O)Cc1cccc2ccccc12)c1ccc(NC2CCN(Cc3ccccc3)CC2)c([N+](=O)[O-])c1 (configuration not stated)	Mdm2-MdmX inh 55 | Mdm2-MdmX conf inactive
Cc1noc(NS(=O)(=O)c2ccc(NC(=O)c3cc4ccccc4o3)cc2)c1C	none (no result: IMP-1 inh, VIM-2 inhibitor, aSyn 5UTR inh)
COc1ccccc1C/C(N)=N/OC(=O)c1cccc([N+](=O)[O-])c1C	Mdm2-MdmX inh 57 | Mdm2-MdmX conf inactive | Full FLuc ctr 102
CC1=C(C(=O)OCC2CCCO2)C(c2ccc(Cl)cc2)NC(=O)N1 (configuration not stated)	none
COc1ccc2c(c1)sc1nc(-c3ccccc3)cn12	Mdm2-MdmX inh 84, aSyn 5UTR inh 105 | Mdm2-MdmX conf 70 | Full FLuc ctr 114
COc1ccc(C(=O)Nc2ccc(C)cn2)c(OC)c1	Mdm2-MdmX inh 67.8, aSyn 5UTR inh 115.5 | Mdm2-MdmX conf 66.9 | Full FLuc ctr 85.1
CC(CSc1nnnn1-c1ccccc1)Cn1c(N2CCCC2)nc2c1c(=O)[nH]c(=O)n2C (configuration not stated)	none
CC(C)[C@H](NC(=O)c1ccccc1Cl)C(=O)OCc1cc(=O)n2cc(Br)ccc2n1	none
COc1ccc(NS(=O)(=O)c2cc(NC(=O)c3ccco3)ccc2N2CCCCC2)cc1	Mdm2-MdmX inh 60 | Mdm2-MdmX conf inactive | Full FLuc ctr 60
Cc1cccc(-c2nc(CNC(=O)c3ccco3)cs2)c1	none
CCCNc1cc(C)c(C#N)c2nc3ccccc3n12	none (no result: aSyn 5UTR inh)
CN1CCC(NC(=O)c2cc(-c3cccc(Br)c3)nc3ccccc23)CC1	Mdm2-MdmX inh 66.0 | Mdm2-MdmX conf inactive | Full FLuc ctr 64.5
c1ccc(-c2cn3nc(-c4ccccc4)c(-c4ccccc4)nc3n2)cc1	none
CC(C)N1C(=O)CCN(C=O)c2ccccc21	none
O=C(C[C@H]1C[C@H](C(=O)N2CCCCC2)[C@@]2(CCc3ccccc3)c3[nH]c4cc(-c5ccco5)ccc4c3CCN2C1=O)NCCC1=CCCCC1	none (no result: IMP-1 inh, Jurkat NFkB inh, VIM-2 inhibitor, aSyn 5UTR inh)
Cc1cc(C)cc(SCc2noc(C(=O)NCCN(C)C)c2C(=O)NCCN(C)C)c1	Mdm2-MdmX inh 89 (no result: IMP-1 inh, VIM-2 inhibitor) | Mdm2-MdmX conf 47 | Full FLuc ctr 49
